Active and inactive are the calls of the source. The calls are words filed in the database; no cut-off is given here.
Tests used:
[1] = Metabolic stability of the compound in mouse liver microsomes assessed as compound remaining at 1 uM after 30 mins; assay type: ADME, Microsome; conditions: read-out: Stability
How it was run: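 Compound at 1 μM incubated 30 min with mouse liver microsomes at 0.1 mg/ml protein. Percent of parent compound remaining reported.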

Plasma = experiment: Plasma concentration in BALB/c mouse at 30 mg/kg, po after 90 mins; assay type: ADME, organism-based; set-up: dose 30 mg/kg
How it was run: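 Plasma concentration of compound in mice measured 90 min after a 30 mg/kg oral dose.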

[2] = molecular target: T1, Inhibitor of nuclear factor kappa-B kinase subunit beta (Homo sapiens, UniProt O14920); experiment: Inhibition of purified His-tagged IKK-beta after 15 mins
T1 sequence (O14920 whole entry): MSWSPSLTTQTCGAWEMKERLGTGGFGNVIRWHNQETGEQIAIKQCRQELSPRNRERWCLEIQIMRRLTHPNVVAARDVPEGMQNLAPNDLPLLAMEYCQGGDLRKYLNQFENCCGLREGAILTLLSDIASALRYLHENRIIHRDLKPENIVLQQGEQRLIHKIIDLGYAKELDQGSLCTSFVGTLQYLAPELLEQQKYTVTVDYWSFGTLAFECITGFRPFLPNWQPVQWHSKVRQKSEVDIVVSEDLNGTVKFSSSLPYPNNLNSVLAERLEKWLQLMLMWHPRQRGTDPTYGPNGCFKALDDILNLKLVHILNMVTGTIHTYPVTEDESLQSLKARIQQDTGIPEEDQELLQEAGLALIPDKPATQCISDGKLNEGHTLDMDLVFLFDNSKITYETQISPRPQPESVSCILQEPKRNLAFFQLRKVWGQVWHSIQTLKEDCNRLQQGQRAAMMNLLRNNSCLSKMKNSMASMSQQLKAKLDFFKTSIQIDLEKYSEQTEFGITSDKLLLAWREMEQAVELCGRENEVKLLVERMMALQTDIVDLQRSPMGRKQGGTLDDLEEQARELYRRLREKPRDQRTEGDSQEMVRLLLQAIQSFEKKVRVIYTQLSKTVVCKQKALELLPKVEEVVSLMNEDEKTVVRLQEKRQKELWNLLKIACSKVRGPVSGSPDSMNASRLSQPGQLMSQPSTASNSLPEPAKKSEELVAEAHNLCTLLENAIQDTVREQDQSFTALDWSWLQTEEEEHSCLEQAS

Blood = experiment: Antiinflammatory activity in BALB/c mouse whole blood assessed as inhibition of LPS-induced TNFalpha production by ELISA; assay type: functional, tissue-based
How it was run: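 Mouse whole blood cell suspension stimulated with LPS (medium-only control), incubated 4 h at 37 °C in 5% CO2. Plasma then separated by centrifugation at 4 °C and TNFα measured by ELISA. IC50 derived.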

Mus musculus = experiment: Antiinflammatory activity in BALB/c mouse assessed as inhibition of LPS-induced TNFalpha production at 30 mg/kg, po after 1 hr by ELISA; assay type: functional
How it was run: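 Male BALB/c mice (7–12 weeks old) dosed orally, vehicle 0.5% methyl cellulose. LPS 0.02 mg/kg in saline given i.v. 30 min after dosing. Plasma separated at 4 °C, stored at −20 °C, and TNFα quantified by ELISA. Percent inhibition recorded.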

[3] = Membrane permeability at pH 7.4 by PAMPA assay; assay type: ADME; conditions: read-out: permeability
How it was run: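 Parallel artificial membrane permeability assay run at pH 7.4. Effective permeability Pe reported in 10^-6 cm/s as the median of three tests.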

[4] = molecular target: Tyrosine-protein kinase JAK2 (Homo sapiens) (UniProt O60674); experiment: Inhibition of JAK2 at 10 uM
[5] = molecular target: ALK tyrosine kinase receptor (Homo sapiens) (UniProt Q9UM73); experiment: Inhibition of ALK at 10 uM
[6] = molecular target: T2, Serine/threonine-protein kinase D2 (Homo sapiens) (UniProt Q9BZL6); experiment: Inhibition of PKD2 at 10 uM
T2 sequence (whole entry): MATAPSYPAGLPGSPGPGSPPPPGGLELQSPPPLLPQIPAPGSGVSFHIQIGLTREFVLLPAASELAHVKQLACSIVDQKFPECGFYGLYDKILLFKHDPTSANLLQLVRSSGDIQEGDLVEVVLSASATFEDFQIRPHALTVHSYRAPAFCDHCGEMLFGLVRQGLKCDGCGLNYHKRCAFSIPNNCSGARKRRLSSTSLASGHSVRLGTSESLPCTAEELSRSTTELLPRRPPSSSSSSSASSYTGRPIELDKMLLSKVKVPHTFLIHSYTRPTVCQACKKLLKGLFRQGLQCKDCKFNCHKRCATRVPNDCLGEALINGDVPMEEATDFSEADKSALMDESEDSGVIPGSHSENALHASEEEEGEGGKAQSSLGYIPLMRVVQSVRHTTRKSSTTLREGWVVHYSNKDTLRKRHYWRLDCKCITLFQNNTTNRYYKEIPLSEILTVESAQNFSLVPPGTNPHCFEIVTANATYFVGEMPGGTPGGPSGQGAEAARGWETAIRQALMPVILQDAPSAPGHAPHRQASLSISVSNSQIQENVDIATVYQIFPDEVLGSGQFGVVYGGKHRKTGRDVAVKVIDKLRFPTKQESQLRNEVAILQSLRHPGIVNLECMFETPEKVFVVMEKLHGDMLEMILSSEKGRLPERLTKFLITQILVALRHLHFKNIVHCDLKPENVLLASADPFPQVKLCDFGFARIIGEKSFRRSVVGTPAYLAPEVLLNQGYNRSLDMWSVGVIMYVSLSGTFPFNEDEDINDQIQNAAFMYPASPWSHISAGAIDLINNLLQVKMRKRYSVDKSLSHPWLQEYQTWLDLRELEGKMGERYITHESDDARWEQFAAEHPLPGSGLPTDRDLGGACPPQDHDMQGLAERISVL

[7] = molecular target: Serine/threonine-protein kinase D3 (Homo sapiens) (UniProt O94806); experiment: Inhibition of PKD3 at 0.2 uM
Chain of Serine/threonine-protein kinase D3 (Homo sapiens) (O94806 whole entry, looked up): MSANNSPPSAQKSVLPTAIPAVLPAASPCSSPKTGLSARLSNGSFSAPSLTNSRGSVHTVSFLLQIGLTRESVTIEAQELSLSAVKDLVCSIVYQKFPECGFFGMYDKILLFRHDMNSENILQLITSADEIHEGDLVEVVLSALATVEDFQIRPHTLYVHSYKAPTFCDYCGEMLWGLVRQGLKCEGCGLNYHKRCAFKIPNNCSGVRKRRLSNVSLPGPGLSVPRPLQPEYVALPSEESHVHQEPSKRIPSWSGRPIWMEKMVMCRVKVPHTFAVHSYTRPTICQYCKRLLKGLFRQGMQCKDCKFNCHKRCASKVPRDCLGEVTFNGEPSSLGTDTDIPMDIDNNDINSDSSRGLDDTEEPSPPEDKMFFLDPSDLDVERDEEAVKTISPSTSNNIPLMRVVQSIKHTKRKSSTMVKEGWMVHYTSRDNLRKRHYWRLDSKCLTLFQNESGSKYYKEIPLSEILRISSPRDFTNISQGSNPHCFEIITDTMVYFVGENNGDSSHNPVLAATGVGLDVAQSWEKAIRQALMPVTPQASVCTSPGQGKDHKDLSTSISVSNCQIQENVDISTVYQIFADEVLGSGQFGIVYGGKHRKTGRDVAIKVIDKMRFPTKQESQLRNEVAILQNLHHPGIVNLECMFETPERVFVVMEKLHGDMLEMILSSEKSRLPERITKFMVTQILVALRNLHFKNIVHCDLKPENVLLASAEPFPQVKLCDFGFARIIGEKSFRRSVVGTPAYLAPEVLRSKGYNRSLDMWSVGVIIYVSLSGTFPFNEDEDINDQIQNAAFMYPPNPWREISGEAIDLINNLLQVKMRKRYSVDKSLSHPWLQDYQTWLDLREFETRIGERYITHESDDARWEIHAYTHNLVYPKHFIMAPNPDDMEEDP

Chain of Tyrosine-protein kinase JAK2 (Homo sapiens) (O60674 whole entry): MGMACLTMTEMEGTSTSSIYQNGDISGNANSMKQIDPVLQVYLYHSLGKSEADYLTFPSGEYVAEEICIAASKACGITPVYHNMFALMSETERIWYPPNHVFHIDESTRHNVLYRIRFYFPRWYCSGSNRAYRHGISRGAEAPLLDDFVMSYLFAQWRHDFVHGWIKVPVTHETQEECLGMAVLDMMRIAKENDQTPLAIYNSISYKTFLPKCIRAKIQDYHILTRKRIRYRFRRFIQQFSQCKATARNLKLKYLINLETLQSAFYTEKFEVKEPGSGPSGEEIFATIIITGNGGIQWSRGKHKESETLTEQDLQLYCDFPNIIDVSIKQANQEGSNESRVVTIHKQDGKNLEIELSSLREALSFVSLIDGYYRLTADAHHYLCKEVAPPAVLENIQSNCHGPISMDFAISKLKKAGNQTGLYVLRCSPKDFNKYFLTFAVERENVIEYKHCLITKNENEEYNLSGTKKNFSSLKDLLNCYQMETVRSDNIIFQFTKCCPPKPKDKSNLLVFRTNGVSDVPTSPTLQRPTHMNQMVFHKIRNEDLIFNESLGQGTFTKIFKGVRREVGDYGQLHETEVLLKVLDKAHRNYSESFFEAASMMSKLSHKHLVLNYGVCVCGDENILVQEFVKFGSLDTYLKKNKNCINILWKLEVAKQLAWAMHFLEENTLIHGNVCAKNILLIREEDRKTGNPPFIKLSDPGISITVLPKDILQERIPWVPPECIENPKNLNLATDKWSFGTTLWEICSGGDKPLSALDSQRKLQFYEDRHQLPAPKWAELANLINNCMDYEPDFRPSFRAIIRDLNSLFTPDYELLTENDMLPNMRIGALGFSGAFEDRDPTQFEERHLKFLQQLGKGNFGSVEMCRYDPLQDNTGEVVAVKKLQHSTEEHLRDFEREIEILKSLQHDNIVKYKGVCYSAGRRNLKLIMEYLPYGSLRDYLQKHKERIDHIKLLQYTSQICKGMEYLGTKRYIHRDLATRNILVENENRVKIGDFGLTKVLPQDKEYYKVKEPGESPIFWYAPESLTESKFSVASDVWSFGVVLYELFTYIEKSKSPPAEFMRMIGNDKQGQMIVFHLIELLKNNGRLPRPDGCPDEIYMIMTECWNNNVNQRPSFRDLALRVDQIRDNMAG
Chain of ALK tyrosine kinase receptor (Homo sapiens) (Q9UM73 19-1620 limits assumed): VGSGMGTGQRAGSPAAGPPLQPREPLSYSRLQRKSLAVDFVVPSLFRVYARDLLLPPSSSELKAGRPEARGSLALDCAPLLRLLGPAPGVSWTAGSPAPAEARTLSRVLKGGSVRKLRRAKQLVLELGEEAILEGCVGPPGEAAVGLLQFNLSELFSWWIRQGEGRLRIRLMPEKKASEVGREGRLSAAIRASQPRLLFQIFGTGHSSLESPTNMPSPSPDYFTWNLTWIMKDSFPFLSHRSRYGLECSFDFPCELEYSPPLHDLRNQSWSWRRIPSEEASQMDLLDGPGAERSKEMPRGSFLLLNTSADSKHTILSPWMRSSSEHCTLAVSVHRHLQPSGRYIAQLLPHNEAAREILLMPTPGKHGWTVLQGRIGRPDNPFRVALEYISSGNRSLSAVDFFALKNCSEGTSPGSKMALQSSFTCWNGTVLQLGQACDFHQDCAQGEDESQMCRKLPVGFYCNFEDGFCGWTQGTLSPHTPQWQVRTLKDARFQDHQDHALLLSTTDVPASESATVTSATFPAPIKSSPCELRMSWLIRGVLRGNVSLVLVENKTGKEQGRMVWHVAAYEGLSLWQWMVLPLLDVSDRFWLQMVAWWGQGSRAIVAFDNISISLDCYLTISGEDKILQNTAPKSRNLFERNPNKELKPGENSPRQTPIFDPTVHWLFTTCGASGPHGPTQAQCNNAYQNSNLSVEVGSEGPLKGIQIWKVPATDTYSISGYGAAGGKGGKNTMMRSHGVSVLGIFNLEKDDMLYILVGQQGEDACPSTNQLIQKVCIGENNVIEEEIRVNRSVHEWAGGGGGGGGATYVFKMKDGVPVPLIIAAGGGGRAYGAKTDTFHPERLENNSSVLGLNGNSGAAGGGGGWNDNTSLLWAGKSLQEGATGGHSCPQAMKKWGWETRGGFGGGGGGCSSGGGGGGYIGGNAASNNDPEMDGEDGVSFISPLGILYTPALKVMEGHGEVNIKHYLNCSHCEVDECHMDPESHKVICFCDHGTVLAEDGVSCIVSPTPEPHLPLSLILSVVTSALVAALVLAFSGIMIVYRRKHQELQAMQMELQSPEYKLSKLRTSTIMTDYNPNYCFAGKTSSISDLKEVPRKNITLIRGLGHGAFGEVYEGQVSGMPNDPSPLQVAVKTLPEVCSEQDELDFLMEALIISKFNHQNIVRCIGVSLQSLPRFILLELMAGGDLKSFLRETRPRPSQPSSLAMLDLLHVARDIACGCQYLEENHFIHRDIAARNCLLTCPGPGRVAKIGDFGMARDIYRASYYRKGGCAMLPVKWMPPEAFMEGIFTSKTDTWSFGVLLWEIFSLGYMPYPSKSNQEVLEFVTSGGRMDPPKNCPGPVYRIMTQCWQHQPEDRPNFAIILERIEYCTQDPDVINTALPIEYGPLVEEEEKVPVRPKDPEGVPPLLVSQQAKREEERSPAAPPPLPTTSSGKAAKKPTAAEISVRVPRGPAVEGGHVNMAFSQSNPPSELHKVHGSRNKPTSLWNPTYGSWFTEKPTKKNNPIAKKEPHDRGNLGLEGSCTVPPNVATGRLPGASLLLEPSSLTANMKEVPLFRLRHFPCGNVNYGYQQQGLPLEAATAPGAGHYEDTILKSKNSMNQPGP

Compound	remaining at 0.5 h, 1 µM [1] [%]	IC50 [2] [nM]	IC50 (Blood) [nM]	Papp [3] [×10⁻⁶ cm/s]	inhibition [4] [%]	inhibition [5] [%]	inhibition [6] [%]	inhibition [7] [%]	Cp (Plasma) [µg/mL]	inhibition in vivo at 30 mg/kg (Mus musculus) [%]	inhibition (Mus musculus)
O=C(c1ccc(-c2cnc3ccc(NCC4CC4)nn23)cc1)N(Cc1ccc(Cl)cc1)C[C@@H]1C[C@@H](F)CN1	28	17	1200	39	–	–	–	–	0.45	61	–
CN(C[C@@H]1CCCN1)C(=O)c1ccc(-c2cnc3ccc(NCC4CC4)nn23)cc1	–	97	1900	6.1	–	–	–	–	–	–	–
O=C(NC[C@H]1NCC[C@@H]1F)c1ccc(-c2cnc3ccc(NCC4CC4)nn23)cc1	–	21	1200	–	–	–	–	–	–	–	–
CO[C@H]1CN[C@H](CNC(=O)c2ccc(-c3cnc4ccc(NCC5CC5)nn34)cc2)C1	–	71	2700	< 2	–	–	–	–	–	–	–
O=C(O)CN(C[C@@H]1C[C@@H](F)CN1)C(=O)c1ccc(-c2cnc3ccc(NCC4CC4)nn23)cc1	–	110	3900	14	–	–	–	–	–	–	–
CC(=O)Nc1ccc(CN(C[C@@H]2C[C@@H](F)CN2)C(=O)c2ccc(-c3cnc4ccc(NCC5CC5)nn34)cc2)cc1	–	15	2700	< 2	–	–	–	–	–	–	–
O=C(NC[C@@H]1CCCN1)c1ccc(-c2cnc3ccc(NCC4CC4)nn23)cc1	77	–	6800	< 2	> 90	> 90	> 90	–	0.0075	–	inactive
O=C(c1ccc(-c2cnc3ccc(NCC4CC4)nn23)cc1)N(C[C@@H]1C[C@@H](F)CN1)c1ccccc1	–	7300	–	–	–	–	–	–	–	–	–
O=C(O)c1ccc(CN(C[C@@H]2C[C@@H](F)CN2)C(=O)c2ccc(-c3cnc4ccc(NCC5CC5)nn34)cc2)cc1	–	17	> 10000	< 2	–	–	–	–	–	–	–
CN(C)CCNC(=O)c1ccc(-c2cnc3ccc(NCC4CC4)nn23)cc1	71	–	800	> 50	–	–	–	–	0.39	10	–
O=C(c1ccc(-c2cnc3ccc(NCC4CC4)nn23)cc1)N(C/C=C/c1ccccc1)C[C@@H]1C[C@@H](F)CN1	–	13	950	> 50	–	–	–	–	–	–	–
CO[C@H]1CCN[C@@H]1CNC(=O)c1ccc(-c2cnc3ccc(NCC4CC4)nn23)cc1	–	23	2100	6.5	–	–	–	–	–	–	–
O=C(c1ccc(-c2cnc3ccc(NCC4CC4)nn23)cc1)N(CCO)C[C@@H]1C[C@@H](F)CN1	–	15	680	15	–	–	–	–	–	–	–

The remaining compounds from weak to strong by IC50 (Blood), led by results:

remaining at 0.5 h, 1 µM [1] [%]	IC50 [2] [nM]	IC50 (Blood) [nM]	Papp [3] [×10⁻⁶ cm/s]	inhibition [4] [%]	inhibition [5] [%]	inhibition [6] [%]	inhibition [7] [%]	Compound	Cp (Plasma) [µg/mL]	inhibition in vivo at 30 mg/kg (Mus musculus) [%]	inhibition (Mus musculus)
7	17	590	> 50	–	–	–	–	O=C(c1ccc(-c2cnc3ccc(NCC4CC4)nn23)cc1)N(Cc1cccc(Cl)c1)C[C@@H]1C[C@@H](F)CN1	0.12	40	–
–	22	570	36	–	–	–	80	O=C(NC[C@@H]1C[C@@H](F)CN1)c1ccc(-c2cnc3ccc(NCC4CC4)nn23)cc1	–	–	–
50	42	480	> 50	–	–	–	–	CN(C[C@@H]1C[C@@H](F)CN1)C(=O)c1ccc(-c2cnc3ccc(NCC4CC4)nn23)cc1	0.34	26	–
–	12	400	> 50	–	–	–	–	O=C(c1ccc(-c2cnc3ccc(NCC4CC4)nn23)cc1)N(Cc1ccccc1)C[C@@H]1C[C@@H](F)CN1	–	–	–
33	18	230	42	–	–	–	–	CCN(C[C@@H]1C[C@@H](F)CN1)C(=O)c1ccc(-c2cnc3ccc(NCC4CC4)nn23)cc1	0.15	32	–
33	16	170	> 50	–	–	–	–	CCCN(C[C@@H]1C[C@@H](F)CN1)C(=O)c1ccc(-c2cnc3ccc(NCC4CC4)nn23)cc1	0.16	52	–

Source: ChEMBL document CHEMBL1667807, “Discovery of imidazo[1,2-b]pyridazines as IKKβ inhibitors. Part 2: improvement of potency in vitro and in vivo” (Bioorg Med Chem Lett, 2011)
